Laboratory results reported in ChEMBL document CHEMBL1142695, “Discovery of functionally selective 7,8,9,10-tetrahydro-7,10-ethano-1,2,4-triazolo[3,4-a]phthalazines as GABA A receptor agonists at the alpha3 subunit” (J Med Chem, 2005).

What was measured:
Type in all cases: cell-based
[1] = biological target: T1, GABA-A receptor; alpha-5/beta-3/gamma-2 (Homo sapiens, UniProt P18507+P28472+P31644); test: Inhibition of [3H]Ro-151788 binding to recombinant human gamma-aminobutyric-acid A receptor alpha-5-beta-3-gamma-2 subtype expressed in L (tk-) cells
T1 sequence (P18507 whole entry): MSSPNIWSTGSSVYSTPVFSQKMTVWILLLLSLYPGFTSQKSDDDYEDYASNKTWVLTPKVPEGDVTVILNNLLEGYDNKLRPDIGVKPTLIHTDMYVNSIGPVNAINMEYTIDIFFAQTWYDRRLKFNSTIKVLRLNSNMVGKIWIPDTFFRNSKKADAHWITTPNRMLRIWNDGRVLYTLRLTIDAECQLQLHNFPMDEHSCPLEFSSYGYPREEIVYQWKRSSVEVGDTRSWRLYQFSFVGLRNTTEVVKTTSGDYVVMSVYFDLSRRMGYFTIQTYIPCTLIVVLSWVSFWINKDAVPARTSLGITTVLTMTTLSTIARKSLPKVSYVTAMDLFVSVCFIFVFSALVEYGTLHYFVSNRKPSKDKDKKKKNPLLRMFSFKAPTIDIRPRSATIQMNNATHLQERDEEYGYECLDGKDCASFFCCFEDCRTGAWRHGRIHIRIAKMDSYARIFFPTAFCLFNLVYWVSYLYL
T1 sequence (P28472 whole entry): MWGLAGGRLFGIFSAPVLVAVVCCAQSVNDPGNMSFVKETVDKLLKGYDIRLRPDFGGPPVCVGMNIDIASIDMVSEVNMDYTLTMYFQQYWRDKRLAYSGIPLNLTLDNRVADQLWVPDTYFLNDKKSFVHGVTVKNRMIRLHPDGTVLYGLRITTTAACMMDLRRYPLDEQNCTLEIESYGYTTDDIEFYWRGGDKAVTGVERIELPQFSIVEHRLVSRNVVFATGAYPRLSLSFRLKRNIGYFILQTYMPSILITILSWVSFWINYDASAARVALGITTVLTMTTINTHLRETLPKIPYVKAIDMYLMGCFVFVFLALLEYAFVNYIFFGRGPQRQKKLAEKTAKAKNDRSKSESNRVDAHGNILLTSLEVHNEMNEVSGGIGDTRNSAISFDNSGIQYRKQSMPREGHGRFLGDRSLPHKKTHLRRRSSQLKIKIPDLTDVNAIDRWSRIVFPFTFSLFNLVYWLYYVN
T1 sequence (P31644 whole entry): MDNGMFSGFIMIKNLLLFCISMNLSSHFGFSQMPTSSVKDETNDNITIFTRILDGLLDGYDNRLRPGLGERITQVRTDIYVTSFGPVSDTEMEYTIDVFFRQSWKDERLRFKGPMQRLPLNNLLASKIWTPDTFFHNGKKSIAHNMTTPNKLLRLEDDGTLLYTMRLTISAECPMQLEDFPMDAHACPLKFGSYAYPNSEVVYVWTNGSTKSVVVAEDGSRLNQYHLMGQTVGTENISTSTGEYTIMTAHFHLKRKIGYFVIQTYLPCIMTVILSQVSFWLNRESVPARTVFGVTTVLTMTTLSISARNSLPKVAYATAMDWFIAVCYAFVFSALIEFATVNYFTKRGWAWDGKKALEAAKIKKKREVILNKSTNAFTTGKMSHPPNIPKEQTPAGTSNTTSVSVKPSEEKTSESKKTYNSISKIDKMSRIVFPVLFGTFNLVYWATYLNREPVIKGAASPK

[2] = biological target: T2, GABA-A receptor; alpha-2/beta-3/gamma-2 (Homo sapiens, UniProt P18507+P28472+P47869); test: Inhibition of [3H]Ro-151788 binding to recombinant human gamma-aminobutyric acid A receptor alpha-2-beta-3-gamma-2 subtype expressed in L (tk-) cells
T2 sequence (P18507 whole entry): T1 sequence (P18507 whole entry)
T2 sequence (P28472 whole entry): T1 sequence (P28472 whole entry)
T2 sequence (P47869 whole entry): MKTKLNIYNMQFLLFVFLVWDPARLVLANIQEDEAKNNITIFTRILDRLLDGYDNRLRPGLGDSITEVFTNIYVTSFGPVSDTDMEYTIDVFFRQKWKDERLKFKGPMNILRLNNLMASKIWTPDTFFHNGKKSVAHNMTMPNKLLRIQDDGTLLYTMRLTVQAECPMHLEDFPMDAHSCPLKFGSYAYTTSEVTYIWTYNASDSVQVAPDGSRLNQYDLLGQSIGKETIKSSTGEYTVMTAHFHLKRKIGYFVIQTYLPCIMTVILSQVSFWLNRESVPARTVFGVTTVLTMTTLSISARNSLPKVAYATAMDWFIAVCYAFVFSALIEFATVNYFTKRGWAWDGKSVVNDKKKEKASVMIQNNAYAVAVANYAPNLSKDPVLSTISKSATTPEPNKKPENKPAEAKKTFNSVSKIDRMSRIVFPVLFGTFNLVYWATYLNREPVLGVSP

[3] = biological target: T3, GABA-A receptor; alpha-3/beta-3/gamma-2 (Homo sapiens, UniProt P18507+P28472+P34903); test: Inhibition of [3H]Ro-151788 binding to recombinant human gamma-aminobutyric-acid A receptor alpha-3-beta-3-gamma-2 subtype expressed in L (tk-) cells
T3 sequence (P18507 whole entry): T1 sequence (P18507 whole entry)
T3 sequence (P28472 whole entry): T1 sequence (P28472 whole entry)
T3 sequence (P34903 whole entry): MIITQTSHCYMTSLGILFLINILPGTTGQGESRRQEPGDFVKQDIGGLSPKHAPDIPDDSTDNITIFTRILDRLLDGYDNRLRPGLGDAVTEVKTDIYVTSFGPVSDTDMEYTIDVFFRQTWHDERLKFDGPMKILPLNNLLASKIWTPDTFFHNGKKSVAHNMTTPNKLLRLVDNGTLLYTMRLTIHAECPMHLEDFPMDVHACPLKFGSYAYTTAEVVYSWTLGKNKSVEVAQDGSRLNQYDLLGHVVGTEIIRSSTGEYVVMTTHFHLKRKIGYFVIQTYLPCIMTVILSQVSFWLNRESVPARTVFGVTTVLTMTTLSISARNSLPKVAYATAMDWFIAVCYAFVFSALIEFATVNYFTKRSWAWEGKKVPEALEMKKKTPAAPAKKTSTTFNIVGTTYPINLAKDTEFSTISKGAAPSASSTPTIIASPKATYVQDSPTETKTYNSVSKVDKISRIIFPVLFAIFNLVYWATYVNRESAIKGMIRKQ

[4] = biological target: T4, GABA-A receptor; alpha-1/beta-3/gamma-2 (Homo sapiens, UniProt P14867+P18507+P28472); test: Inhibition of [3H]Ro-151788 binding to recombinant human gamma-aminobutyric-acid A receptor alpha-1-beta-3-gamma-2 subtype expressed in L (tk-) cells
T4 sequence (P14867 whole entry): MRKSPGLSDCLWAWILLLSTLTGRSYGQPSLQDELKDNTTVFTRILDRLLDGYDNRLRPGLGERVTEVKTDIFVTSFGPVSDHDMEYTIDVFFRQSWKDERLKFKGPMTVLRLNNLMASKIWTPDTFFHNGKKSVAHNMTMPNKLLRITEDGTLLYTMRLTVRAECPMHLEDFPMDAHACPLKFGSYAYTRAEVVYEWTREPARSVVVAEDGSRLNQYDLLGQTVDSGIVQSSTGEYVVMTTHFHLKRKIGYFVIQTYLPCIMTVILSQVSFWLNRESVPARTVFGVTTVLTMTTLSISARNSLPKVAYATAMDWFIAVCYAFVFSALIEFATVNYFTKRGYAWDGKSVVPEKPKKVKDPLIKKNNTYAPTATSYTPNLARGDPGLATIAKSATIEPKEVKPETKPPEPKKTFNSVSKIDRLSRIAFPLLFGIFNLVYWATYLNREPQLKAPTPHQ
T4 sequence (P18507 whole entry): T1 sequence (P18507 whole entry)
T4 sequence (P28472 whole entry): T1 sequence (P28472 whole entry)

[5] = biological target: GABA-A receptor; alpha-3/beta-3/gamma-2 (Homo sapiens) (UniProt P18507+P28472+P34903); test: Efficacy was measured as modulation of the current in response to GABA at hGABA alpha-3-beta-3-gamma-2 receptor expressed in Xenopus oocytes; settings: Oocyte
How it was run: (§1)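 Two-electrode voltage clamp on Xenopus oocytes expressing each receptor combination. […] Value is percent increase or decrease of the EC20 GABA current.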

[6] = biological target: GABA-A receptor; alpha-1/beta-3/gamma-2 (Homo sapiens) (UniProt P14867+P18507+P28472); test: Efficacy was measured as modulation of the current in response to GABA at hGABA alpha-1-beta-3-gamma-2 receptor expressed in Xenopus oocytes; settings: Oocyte; how it was run: as §1

Row | Ki [1] | Ki [2] | Ki [3] | Ki [4] | Efficacy [5] | Efficacy [6] | SMILES
1 | 0.77 nM | 6.5 nM | 3 nM | 16 nM | 27% | – | c1ccc(-c2nnc3c4c(c(OCc5cnccn5)nn23)C2CCC4CC2)cc1
2 | 1.2 nM | 21 nM | 10 nM | 68 nM | 33% | 33% | c1ccc(-c2nnc3c4c(c(OCc5cscn5)nn23)C2CCC4CC2)cc1
3 | 3.1 nM | 9.9 nM | 2.4 nM | 3.5 nM | 52% | 62% | CCCc1cccnc1COc1nn2c(-c3ccccc3)nnc2c2c1C1CCC2CC1
4 | 2 nM | 19 nM | 18 nM | 93 nM | 33% | 41% | Cc1ccnc(COc2nn3c(-c4ccccc4)nnc3c3c2C2CCC3CC2)c1
5 | 0.39 nM | 5.2 nM | 2.8 nM | 11 nM | 22% | – | Cn1ncnc1COc1nn2c(-c3ccccc3)nnc2c2c1C1CCC2CC1
6 | 0.19 nM | 2.5 nM | 1.4 nM | 0.9 nM | 78% | 41% | CCCn1ncnc1COc1nn2c(-c3ccccc3)nnc2c2c1C1CCC2CC1
7 | 0.87 nM | 18 nM | 6.7 nM | 53 nM | 29% | 35% | c1ccc(-c2nnc3c4c(c(OCc5ncc[nH]5)nn23)C2CCC4CC2)cc1
8 | 0.555 nM | 8.1 nM | 3.1 nM | 22 nM | 14% | – | c1ccc(-c2nnc3c4c(c(OCc5ccncn5)nn23)C2CCC4CC2)cc1
9 | 9 nM | 50 nM | 40 nM | 78 nM | 83% | – | CCCn1cnc(COc2nn3c(-c4ccccc4)nnc3c3c2C2CCC3CC2)n1
10 | 0.9 nM | 15 nM | 7.8 nM | 85 nM | 28% | – | Cc1c[nH]c(COc2nn3c(-c4ccccc4)nnc3c3c2C2CCC3CC2)n1
11 | – | – | – | – | 49% | – | c1ccc(-c2nnc3c4c(c(OCc5nc[nH]n5)nn23)C2CCC4CC2)cc1

Further lines, the molecule ahead of its results:

Row | SMILES | Ki [1] | Ki [2] | Ki [3] | Ki [4] | Efficacy [5] | Efficacy [6]
12 | Cc1cccnc1COc1nn2c(-c3ccccc3)nnc2c2c1C1CCC2CC1 | 0.46 nM | 2 nM | 2.1 nM | 9.8 nM | 7% | 17%
13 | c1ccc(-c2nnc3c4c(c(OCc5nccc6ccccc56)nn23)C2CCC4CC2)cc1 | 0.69 nM | 7.5 nM | 4.5 nM | 29 nM | 14% | 45%
14 | COc1cccc(-c2nnc3c4c(c(OCc5ccccn5)nn23)C2CCC4CC2)c1 | 6 nM | 79 nM | 29 nM | 140 nM | 43% | 51%
15 | Cc1ccc(COc2nn3c(-c4ccccc4)nnc3c3c2C2CCC3CC2)nn1 | 2.1 nM | 22 nM | 10 nM | 50 nM | 31% | –
16 | COc1cccnc1COc1nn2c(-c3ccccc3)nnc2c2c1C1CCC2CC1 | 0.65 nM | 9.1 nM | 2.4 nM | 17 nM | 8% | –
17 | c1ccc(-c2nnc3c4c(c(OCc5ccncc5)nn23)C2CCC4CC2)cc1 | 4.7 nM | 82 nM | 13 nM | 140 nM | 17% | 38%
18 | OCCCCOc1nn2c(-c3ccccc3)nnc2c2c1C1CCC2CC1 | 8.5 nM | 34 nM | 19 nM | 71 nM | 20% | –
19 | c1ccc(Cn2ccnc2COc2nn3c(-c4ccccc4)nnc3c3c2C2CCC3CC2)cc1 | 0.21 nM | 1.7 nM | 2 nM | 0.81 nM | 100% | 73%
20 | Cc1ccnc(COc2nn3c(-c4ccccc4)nnc3c3c2C2CCC3CC2)c1C | 1 nM | 4 nM | 1.7 nM | 11 nM | 17% | –
21 | Cc1ccc(C)c(COc2nn3c(-c4ccccc4)nnc3c3c2C2CCC3CC2)n1 | 0.84 nM | 8.7 nM | 3.6 nM | 27 nM | 12% | –
22 | COC(=O)c1cccnc1COc1nn2c(-c3ccccc3)nnc2c2c1C1CCC2CC1 | 2.5 nM | 30 nM | 7.1 nM | – | 29% | –
23 | N#Cc1cccnc1COc1nn2c(-c3ccccc3)nnc2c2c1C1CCC2CC1 | 0.54 nM | 5.9 nM | 1.7 nM | 13 nM | 17% | –
24 | OCc1cccc(COc2nn3c(-c4ccccc4)nnc3c3c2C2CCC3CC2)c1 | 11 nM | 110 nM | 43 nM | 490 nM | – | –
25 | O=C(COc1nn2c(-c3ccccc3)nnc2c2c1C1CCC2CC1)N1CCCC1 | 9 nM | 160 nM | 50 nM | 230 nM | – | –
